Results taken from ChEMBL document CHEMBL4513216, “Probing the Open Global Health Chemical Diversity Library for Multistage-Active Starting Points for Next-Generation Antimalarials” (ACS Infect Dis, 2020).

Experiment: Toxicity liver stage against HepG2, at 10uM
Format: cell-based
Design: test concentration 10 uM, cell line HepG2-A16-CD81EGFP
Settings: human, HepG2-A16-CD81EGFP cells; read-out: INHIBITION
Method in brief: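 Uninfected HepG2-A16-CD81EGFP cells, 3 × 10^3 per well, 1536-well, plated on prespotted compound at 10 μM final, parasite-free screening media added to match infected plates; puromycin 10 μM positive, DMSO 0.5% negative; run in parallel with 48 h PbLuc assay at 37 °C, 5% CO2; viability by CellTiter-Glo luminescence, normalized to controls.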

| SMILES | cytotoxicity at 10 µM [%] |
| --- | --- |
| COc1ccc(-c2noc(-c3ccc(N4CCC[C@H]4CO)nc3)n2)cc1 | 11.1 |
| Cc1nc(C)n(CC2CCCN(c3ncnc4ccsc34)C2)n1 (stereo unspecified) | 42.4 |
| Cc1nnc(NC(=O)NCc2cccnc2N(C)C)s1 | -10.3 |
| CC(C)CN1CC2(CCN(C(=O)c3cnccn3)CC2)CC1=O | 2.46 |
| Cn1cc(CN2CCc3ncnc(N4CCOCC4)c3CC2)cn1 | -3.46 |
| CC(=O)c1ccc(NC(=O)N(CCN(C)C)Cc2ccc(C)s2)cc1 | -16.5 |
| c1c(CN2CCCC2)nc2n1CCNC2 | 9.94 |
| CCc1nnc(NC(=O)c2c3c(nn2C2CCS(=O)(=O)C2)CCC3)s1 (stereo unspecified) | -4.28 |
| CCc1cnc(N2CC3(CCN(C(=O)c4ccoc4)C3)C2)nc1 | -8.37 |
| CC(=O)N1CCN(C(=O)NCc2csc(Br)c2)CC1 | -6.31 |
| CCC(c1ccc(F)cc1)N1CCn2c(CO)nnc2C1 (stereo unspecified) | -9.15 |
| Cc1cc(O)nc(C2CN(CC3(O)CCOCC3)CCO2)n1 (stereo unspecified) | -18.3 |
| Cc1cc(C)nc(CN(C)c2nc(C3CCCC3)nc3c2cnn3C)c1 | 12.4 |
| CCn1ncc(NC(=O)CCn2ncc3c(Cl)cccc32)c1C | 7.74 |
| Cc1nnc(N2CCOC(CN(C)C)C2)c(C#N)c1C (stereo unspecified) | -9.95 |
| O=C(NCc1ccco1)C1CCCN1Cc1nc(-c2ccco2)no1 (stereo unspecified) | -6.46 |
| Cn1ccc(-c2cc(C(=O)N3CCC(O)CC3)c3ccccn23)n1 | -98.3 |
| O=C(NS(=O)(=O)c1ccccc1Cl)c1cccc2c1OCCO2 | -11 |
| Cn1cnc2c1CCN(CCCOc1ccc(S(C)(=O)=O)cc1)C2 | 4.94 |
| Cn1c(N)nnc1SC1CCCN(c2ccccc2F)C1=O (stereo unspecified) | -7.29 |
| CC(C)N1CCC(N2CCN(C3CCCCC3)CC2CCO)CC1 (stereo unspecified) | -9.63 |
| CCc1ccccc1CNC(=O)CNCC(F)(F)F | 10.6 |
| CCCOc1c(CNC2CCSC2)cccc1OC (stereo unspecified) | 4.36 |

| SMILES | cytotoxicity at 10 µM [%] |
| --- | --- |
| Cc1ccc(CNC(=O)c2cc(C)n(C)n2)o1 | 0.25 |
| Cc1csc(NC(=O)CN2CCCC(Cn3nc(C)nc3C)C2)n1 (stereo unspecified) | -3.95 |
| c1ccc(-c2nnc([C@H]3CCN(C4CCC4)C3)o2)cc1 | 1.74 |
| CCn1c(C)cc(C(=O)N2CCCC(n3ccnc3C)C2)c1C (stereo unspecified) | -1.51 |
| CN(CC(C)(C)O)C1CCCN(Cc2noc(C3CC3)n2)C1 (stereo unspecified) | 0.85 |
| Cc1noc(Cl)c1CCC(=O)N1CCN(c2ncccn2)CC1 | -2.01 |
| c1ncn(Cc2nnc(C3CCN(CC4CC4)CC3)n2C2CC2)n1 | 5.2 |
| CC(CN1CCOC1=O)NC(=O)c1cccc(Cl)c1Cl (stereo unspecified) | -3.26 |
| CN(C)CCN1C(=O)CCC12CCCN(C(=O)C1CC=CC1)CC2 (stereo unspecified) | 3.7 |
| CCN(CC)C(=O)CN(C)Cc1nc2c(cnn2C)c(=O)[nH]1 | -0.958 |
| CC(Nc1nc2c(cnn2C)c(=O)[nH]1)c1ccc(F)cc1 (stereo unspecified) | 16.6 |
| CCn1cnnc1CNC(=O)N1CCC(O)CC1 | -4.86 |
| CC(C)(C)c1n[nH]cc1CNC1CCC(O)CC1 (stereo unspecified) | 2.33 |
| O=C(Cn1cccn1)N(CCO)CCSc1ccc(Cl)cc1 | 0.513 |
| Cc1nc(C2CCCN(C(=O)Cn3ccccc3=O)C2)no1 (stereo unspecified) | -9.37 |
| Cc1nc(S(=O)(=O)N2CCCCc3ccccc32)cn1C | -2.38 |
| COCC(=O)N1CCN(c2cc(-n3cccc3)nc(C)n2)CC1 | -6.81 |
| Cc1ccc(-c2nnc(CN3CCc4nn(C)c(=O)cc4C3)o2)cc1 | -23.4 |
| Cn1cc([C@@H]2CN(S(=O)(=O)c3cccs3)C[C@H]2N)c2ccncc21 | 1.44 |
| O=C(Nc1cccnc1)[C@H]1CO[C@H]2CCN(c3ncc(F)cn3)C[C@H]2C1 | -12.8 |
| O=C(CCn1ncc2ccccc21)N1CCCC(Cc2cccnc2)C1 (stereo unspecified) | -1.83 |
| CC(C)N1CCC(Cc2cncc(-c3cccc(C(=O)O)c3)n2)CC1 | -20.8 |
| Cn1c(N2CCOCC2)nc2cc(C(=O)N[C@@H]3CC[C@@H](N)C3)ccc21 | -1.07 |
